PRMT1 FP inh – inhibitors of human PRMT1; recombinant PRMT1, activity-based probe fluorescence polarization; Q99873; hit rate 1.3% among 370,000; inhibition, % at 2.79 µM;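 active means inhibition above about 21% made by adding two undisclosed values, limit read from the data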
Target sequence (Q99873 whole entry, looked up): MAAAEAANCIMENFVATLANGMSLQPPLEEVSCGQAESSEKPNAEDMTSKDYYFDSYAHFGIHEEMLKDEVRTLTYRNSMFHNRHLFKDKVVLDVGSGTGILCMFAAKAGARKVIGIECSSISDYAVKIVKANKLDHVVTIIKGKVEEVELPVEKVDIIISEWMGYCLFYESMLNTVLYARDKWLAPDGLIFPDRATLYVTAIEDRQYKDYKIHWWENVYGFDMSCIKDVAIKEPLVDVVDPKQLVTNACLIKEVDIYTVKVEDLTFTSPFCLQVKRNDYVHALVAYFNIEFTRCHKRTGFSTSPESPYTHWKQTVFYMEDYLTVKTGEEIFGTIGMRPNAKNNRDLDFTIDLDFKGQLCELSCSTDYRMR
HTRA1 inhibitor – HTRA1 (human) protease inhibition; recombinant HTRA1, FP-rhodamine activity-based probe, fluorescence polarization; inhibition, % at 5.96 µM; hit rate 0.5% among 340,000; AID 504803; in the data active means inhibition above about 36%;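 further: 0% = enzyme with DMSO and 100% = wells lacking enzyme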
TCR-CD3 inh – blocks the human TCR-CD3 interaction; TAMRA-labeled TCR probe fluorescence, biochemical; inhibition, % at 9.4 µM; hit rate 0.37% among 360,000; in the data active means inhibition above about 19%;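 further: recombinant mutant TCR 2C K166C tagged with TAMRA read by polarization; 0% = receptor in buffer alone and 100% = receptor with positive control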
ABHD4 inh – inhibits mouse alpha/beta hydrolase domain 4. Q8VD66. purified mABHD4, FP-Rh probe fluorescence polarization. inhibition, % at 8.92 µM. hit rate 0.54% among 370,000;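 active means inhibition exceeding the mean over every tested compound plus 3 SD, cut at about 30% in these data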;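 further: 0% = plate median of compound wells and 100% = S159A mutant with DMSO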
Target sequence (Q8VD66 whole entry, looked up, the tested form may be a part): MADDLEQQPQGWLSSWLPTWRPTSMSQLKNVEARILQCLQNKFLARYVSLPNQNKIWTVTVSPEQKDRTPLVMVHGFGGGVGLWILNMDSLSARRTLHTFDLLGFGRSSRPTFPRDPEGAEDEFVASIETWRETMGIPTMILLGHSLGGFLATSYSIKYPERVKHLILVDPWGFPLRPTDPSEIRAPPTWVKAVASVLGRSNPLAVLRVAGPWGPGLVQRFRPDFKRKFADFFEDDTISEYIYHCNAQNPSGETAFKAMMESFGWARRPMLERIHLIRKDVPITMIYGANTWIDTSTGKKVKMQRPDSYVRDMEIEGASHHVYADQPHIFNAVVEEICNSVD
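Material: mouse ABHD4 enzyme, wild type; Benchmarks: S159A mutant high control, sample median low control; Buffer or medium: HEPES pH 7.0, NaCl, Pluronic buffer; Signal: fluorescence polarization; Read-out: percent inhibition of probe binding, normalized to plate controls; Timing: pre-incubation 45 min, probe exposure 60 min, at 25 °C; Dosing: 8.92 µM, single dose.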
SIAE primary – blocks human sialic acid acetylesterase; Q9HAT2; SIAE FP-Rh probe binding, fluorescence polarization; inhibition, % at 9.66 µM; hit rate 0.69% among 370,000;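 active means inhibition above a cutoff: mean of compounds within the control limits plus 3 SD of those, cut at about 17% in these data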;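 further: 0% = plate median of compound wells and 100% = probe without SIAE protein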
SIAE confirm – confirmation of human SIAE inhibitors | SIAE FP-Rh activity-based probe, fluorescence polarization | shares compounds with SIAE primary | inhibition, % at 9.66 µM | AID 1117263 | hit rate 13% among 2,300;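 active means mean inhibition of the replicates above the hit cutoff set in the primary screen, cut at about 17% in these data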;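 further: 0% = SIAE with DMSO and probe and 100% = probe without SIAE; inhibitors lower polarization as more probe stays unbound to SIAE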
* = called active by the depositor. Rows were chosen to be rich in hits. Some 2.5% of all compounds tested hit in one or more screens of this group.

What do the screens show for `O=C(O)c1cc(N/N=C/C(Cl)=C/c2ccccc2)ccc1Cl`?
PRMT1 FP inh: 3.1; HTRA1 inhibitor: -3.9; TCR-CD3 inh: 9.4; ABHD4 inh: 7.8; SIAE primary: 2.0

What do the screens show for `CCOC(=O)c1c(CC(C)C)csc1NC(=O)COC(=O)c1cnc(C)cn1`?
PRMT1 FP inh: -8.2; HTRA1 inhibitor: 0.0; TCR-CD3 inh: 2.0; ABHD4 inh: 8.8; SIAE primary: 4.4

How did Cc1ccc2c(c1)c(-c1ccccc1)nc1nncn12 do in these assays?
PRMT1 FP inh: 1.8; HTRA1 inhibitor: 2.9; TCR-CD3 inh: 3.2; ABHD4 inh: 2.8; SIAE primary: 7.3

Results for COc1ccc(CNC(=O)COC(=O)[C@H](Cc2ccccc2)NC(=O)c2cccs2)cc1 ?
PRMT1 FP inh: 4.0; HTRA1 inhibitor: -7.7; TCR-CD3 inh: -3.1; ABHD4 inh: -20.8; SIAE primary: -5.5

Results for O=C(O)[C@@H]1CCCN1C(=O)c1ccccc1N1C(=O)[C@@H]2Cc3c([nH]c4ccccc34)C(c3cccc(Cl)c3)N2C1=O (stereo partly specified) ?
PRMT1 FP inh: 4.9; HTRA1 inhibitor: -13.3; TCR-CD3 inh: 14.9; ABHD4 inh: -24.1; SIAE primary: 43.9*; SIAE confirm: -11.2

Results for Cc1sc2nc(CN3CCOCC3)nc(N3CCOCC3)c2c1C ?
PRMT1 FP inh: -0.5; HTRA1 inhibitor: 1.9; TCR-CD3 inh: 4.2; ABHD4 inh: 4.8; SIAE primary: 20.6*; SIAE confirm: 5.5

How did C/C(=N\Nc1ccc(Cl)c(C(=O)O)c1)c1ccc2c(c1)OCO2 do in these assays?
PRMT1 FP inh: 4.4; HTRA1 inhibitor: 3.8; TCR-CD3 inh: -4.5; ABHD4 inh: 10.7; SIAE primary: 10.0

Results for COc1ccccc1CCC(=O)OCC(=O)N1c2ccccc2NC(=O)C1(C)C ?
PRMT1 FP inh: 1.2; HTRA1 inhibitor: -3.7; TCR-CD3 inh: -3.9; ABHD4 inh: -0.1; SIAE primary: 20.5*; SIAE confirm: 0.1

Results for S=C(NCCCc1cnc[nH]1)NCCCN(Cc1ccccc1)c1ccc(Br)cn1 ?
PRMT1 FP inh: 2.1; TCR-CD3 inh: -3.4; ABHD4 inh: 0.5; SIAE primary: 9.0

How did Cc1[nH]c2ccccc2c1/C=N/NC(N)=S do in these assays?
PRMT1 FP inh: 7.4; HTRA1 inhibitor: -1.5; TCR-CD3 inh: -6.0; ABHD4 inh: 5.8; SIAE primary: 6.6

What do the screens show for `Cc1ccc(Cl)cc1NC(=O)c1cc(S(=O)(=O)N2CCOCC2)cn1C`?
PRMT1 FP inh: -1.1; HTRA1 inhibitor: 1.2; TCR-CD3 inh: 6.9; ABHD4 inh: 5.2; SIAE primary: -5.4

How did C/C(=N\NC(=O)Cc1cccs1)c1ccco1 do in these assays?
PRMT1 FP inh: 0.6; ABHD4 inh: 3.0; SIAE primary: 5.5

Results for CC(OC(=O)/C=C/c1cccc(Cl)c1)C(=O)NC1CCCCC1C (stereo unspecified) ?
PRMT1 FP inh: -2.5; HTRA1 inhibitor: 4.1; TCR-CD3 inh: 6.5; ABHD4 inh: 2.7; SIAE primary: 17.1*; SIAE confirm: -1.1

What do the screens show for `O=C(CCN1C(=O)c2ccccc2C1=O)Nc1cccc(O)c1`?
PRMT1 FP inh: -6.2; HTRA1 inhibitor: 9.9; TCR-CD3 inh: 5.4; ABHD4 inh: -0.9; SIAE primary: 20.3*; SIAE confirm: -0.7

What do the screens show for `Cc1ccc(OCC(=O)Nc2ccc(S(=O)(=O)N3CCN(C)CC3)cc2)cc1`?
PRMT1 FP inh: -0.4; HTRA1 inhibitor: -3.8; TCR-CD3 inh: 6.4; ABHD4 inh: -1.3; SIAE primary: 17.6*; SIAE confirm: -0.1

What do the screens show for `CCOC(=O)[C@]12CCCC=C1N(Cc1cccc3ccccc13)C(=O)[C@H](CC(=O)NCCc1ccccc1OC)C2`?
PRMT1 FP inh: 6.3; TCR-CD3 inh: -8.2; ABHD4 inh: -28.0; SIAE primary: 53.0*; SIAE confirm: -6.5

Results for CC(OC(=O)c1ccc(Cl)nc1)C(=O)N1CCc2ccccc21 (stereo unspecified) ?
PRMT1 FP inh: 2.3; HTRA1 inhibitor: 0.1; TCR-CD3 inh: -4.8; ABHD4 inh: -1.6; SIAE primary: 18.7*; SIAE confirm: 2.3

How did N/C(=N\OC(=O)Cc1ccc(Cl)cc1)c1ccncc1 do in these assays?
PRMT1 FP inh: -5.5; HTRA1 inhibitor: -0.5; TCR-CD3 inh: 7.0; ABHD4 inh: -4.4; SIAE primary: -2.9

Results for COc1ccc(OC)c(S(=O)(=O)N2CCC(C(=O)N3CCN(C4CCCCC4)CC3)CC2)c1 ?
PRMT1 FP inh: 0.0; ABHD4 inh: 5.8; SIAE primary: 3.3

How did CC(=O)NC(c1ccco1)c1cc(Cl)c2cccnc2c1O (stereo unspecified) do in these assays?
PRMT1 FP inh: -1.3; TCR-CD3 inh: -2.8; ABHD4 inh: 18.0; SIAE primary: 18.4*; SIAE confirm: 7.3

How did C=CCNC(=S)N/N=C/c1ccc(-c2ccc(OC)cc2)o1 do in these assays?
PRMT1 FP inh: 4.8; HTRA1 inhibitor: -8.3; TCR-CD3 inh: 3.5; ABHD4 inh: 14.3; SIAE primary: 18.9*; SIAE confirm: 1.8

Results for Cc1cccc(C(=O)NC(=S)Nc2cccc3nc(C)ccc23)c1 ?
PRMT1 FP inh: 3.6; HTRA1 inhibitor: -2.4; TCR-CD3 inh: 1.6; ABHD4 inh: -5.5; SIAE primary: -13.1

Results for O=C(CCCNC(=O)c1ccc(Cl)cc1)Nc1ccc(F)c(S(=O)(=O)N2CCOCC2)c1 ?
PRMT1 FP inh: -2.5; HTRA1 inhibitor: -0.8; TCR-CD3 inh: 6.5; ABHD4 inh: -3.5; SIAE primary: -7.7

How did O=[N+]([O-])c1ccc2c(c1)C=C1CCCCC1(N1CCCC1)O2 (stereo unspecified) do in these assays?
PRMT1 FP inh: -2.0; HTRA1 inhibitor: 0.2; TCR-CD3 inh: -2.8; ABHD4 inh: -2.6; SIAE primary: 21.4*; SIAE confirm: -3.5

How did Cc1ccc(N=C(NO)c2nonc2N)cc1 do in these assays?
PRMT1 FP inh: -2.2; HTRA1 inhibitor: 5.6; TCR-CD3 inh: -1.8; ABHD4 inh: -1.5; SIAE primary: 40.6*; SIAE confirm: -1.4

Results for O=C(CN1C(=O)NC2(CCOc3ccccc32)C1=O)NCCc1ccccc1 (stereo unspecified) ?
PRMT1 FP inh: 3.6; HTRA1 inhibitor: -4.8; TCR-CD3 inh: -3.8; ABHD4 inh: 8.3; SIAE primary: -1.6

How did COC(=O)C1C(=O)c2c(n[nH]c2C)CC1(C)C (stereo unspecified) do in these assays?
PRMT1 FP inh: -2.8; HTRA1 inhibitor: 6.8; TCR-CD3 inh: 3.6; ABHD4 inh: -1.3; SIAE primary: 18.6*; SIAE confirm: 0.8

Results for CCCCc1ccc(C2C3=C(CC(C)(C)CC3=O)NC3=C2C(=O)c2ccccc23)cc1 (stereo unspecified) ?
PRMT1 FP inh: -0.6; HTRA1 inhibitor: 11.1; TCR-CD3 inh: 1.6; ABHD4 inh: 15.5; SIAE primary: 18.7*; SIAE confirm: 7.8

How did CC[n+]1ccc(C[n+]2ccccc2)c2ccccc21 do in these assays?
PRMT1 FP inh: 1.6; HTRA1 inhibitor: -4.5; TCR-CD3 inh: -2.1; ABHD4 inh: 5.7; SIAE primary: 20.2*; SIAE confirm: 21.6*

Assay outcomes deposited in PubChem BioAssay by The Scripps Research Institute Molecular Screening Center.
